{"source": "ChEMBL document CHEMBL1121364", "about": "“Nucleoside conjugates as potential antitumor agents. 3. Synthesis and antitumor activity of 1-(beta-D-arabinofuranosyl)cytosine conjugates of corticosteroids” (1980)", "key": {"[1]": {"tested_on": "L1210", "assay": "Antitumor activity in the mice with intraperitoneal implanted L1210 lymphoid leukemia at the dose of 50 mg/kg/day x 5 was determined as mean survival of treated group compared to untreated; 13.5/9", "type": "functional, Mus musculus", "in_short": "(§1)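 C3D2F1/J female mice (C3H/HeJ female × DBA/2J male), groups of six to eight, average weight 25 g. Inoculated ip with 1 × 10^6 L1210 ascites cells taken from DBA/2Ha donor mice bearing 3-5 day old tumors. Compounds were dissolved in 0.154 N NaOH, neutralized with 0.154 N HCl (final 0.9% NaCl), and given ip daily for 5 days from 24 h post-implant. Median survival T/C; ILS = (T/C − 1) × 100; 30-day survivors counted.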"}, "[2]": {"tested_on": "L1210", "assay": "Antitumor activity in the mice with intraperitoneal implanted L1210 lymphoid leukemia at the dose of 100 mg/kg/day x 5 was determined as mean survival of treated group compared to untreated; 9.5/9", "type": "functional, Mus musculus", "in_short": "as §1"}, "[3]": {"tested_on": "L1210", "assay": "Antitumor activity in the mice with intraperitoneal implanted L1210 lymphoid leukemia at the dose of 25 mg/kg/day x 5 was determined as mean survival of treated group compared to untreated; 11.5/9", "type": "functional, Mus musculus", "in_short": "as §1"}, "[4]": {"tested_on": "L1210", "assay": "Antitumor activity in the mice with intraperitoneal implanted L1210 lymphoid leukemia at the dose 100 mg/kg/day x 5 was determined as percentage increase in the life span as compared with control tumor bearers", "type": "functional", "settings": "Mus musculus, L1210, ip", "in_short": "(§2)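 Female C3D2F1/J mice (C3H/HeJ × DBA/2J), groups of six to eight, average weight 25 g. Each mouse got 1 × 10^6 L1210 ascites cells ip, taken from DBA/2Ha donor mice bearing 3-5 day tumors. Compound was dissolved in 0.154 N NaOH and neutralized with 0.154 N HCl (final 0.9% NaCl). Dosed ip daily ×5, starting 24 h after implant. Recorded body weight change on day 8, survival range, median survival and 30-day survivors. ILS = (T/C − 1) × 100.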"}, "[5]": {"tested_on": "L1210", "assay": "In Vitro evaluation for the antiproliferative activity by observing the growth inhibition of L1210 lymphoid leukemia cells in culture at 72 hour", "type": "functional, Mus musculus", "in_short": "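Growth of L1210 lymphoid leukemia cells in culture measured by Trypan blue exclusion of viable cells after 72 h of drug exposure. ED50 is the concentration giving 50% growth inhibition. In some runs the compound was first preincubated in medium at 37 °C for 24 or 48 h before the assay.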"}, "[6]": {"tested_on": "L1210", "assay": "Antitumor activity in mice with intraperitoneal implanted L1210 lymphoid leukemia at the dose 100 mg/kg/day x 5 was determined as weight change (g/mouse) on 8th day", "type": "functional", "in_short": "(§3)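 C3D2F1/J female mice (C3H/HeJ × DBA/2J), groups of six to eight, average 25 g, inoculated ip with 1 × 10^6 L1210 ascites cells taken from DBA/2Ha donor mice carrying 3-5 day tumors. Compound dissolved in 0.154 N NaOH, then neutralized with 0.154 N HCl to give 0.9% NaCl. Given ip daily for 5 consecutive days starting 24 h after implantation. Body weight change per mouse recorded on day 8.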"}, "[7]": {"tested_on": "L1210", "assay": "Antitumor activity in mice with intraperitoneal implanted L1210 lymphoid leukemia at the dose 25 mg/kg/day x 5 was determined as weight change (g/mouse) on 8th day", "type": "functional", "in_short": "as §3"}, "[8]": {"tested_on": "L1210", "assay": "Antitumor activity in mice with intraperitoneal implanted L1210 lymphoid leukemia at the dose 50 mg/kg/day x 5 was determined as weight change (g/mouse) on 8th day", "type": "functional", "in_short": "as §3"}, "[9]": {"tested_on": "L1210", "assay": "Antitumor activity in the mice with intraperitoneal implanted L1210 lymphoid leukemia at the dose 100 mg/kg/day x 5 was determined and number of animals survived on 30 th day were reported; 0/8", "type": "functional, Mus musculus", "in_short": "as §2"}, "[10]": {"tested_on": "L1210", "assay": "Antitumor activity in the mice with intraperitoneal implanted L1210 lymphoid leukemia at the dose 25 mg/kg/day x 5 was determined and number of animals survived on 30 th day were reported; 0/8", "type": "functional, Mus musculus", "in_short": "as §2"}, "[11]": {"tested_on": "L1210", "assay": "Antitumor activity in the mice with intraperitoneal implanted L1210 lymphoid leukemia at the dose 50 mg/kg/day x 5 was determined as Survival time in days; Range is 10-17 days", "type": "functional, Mus musculus", "in_short": "as §2"}, "[12]": {"tested_on": "L1210", "assay": "Antitumor activity in the mice with intraperitoneal implanted L1210 lymphoid leukemia at the dose 50 mg/kg/day x 5 was determined and number of animals survived on 30 th day were reported; 0/8", "type": "functional, Mus musculus", "in_short": "as §2"}, "[13]": {"tested_on": "L1210", "assay": "Antitumor activity in the mice with intraperitoneal implanted L1210 lymphoid leukemia at the dose 50 mg/kg/day x 5 was determined as percentage increase in the life span as compared with control tumor bearers", "type": "functional", "settings": "Mus musculus, L1210, ip", "in_short": "as §1"}, "[14]": {"tested_on": "L1210", "assay": "Antitumor activity in the mice with intraperitoneal implanted L1210 lymphoid leukemia at the dose 100 mg/kg/day x 5 was determined as Survival time in days; Range is 8-13 days", "type": "functional, Mus musculus", "in_short": "as §2"}, "[15]": {"tested_on": "L1210", "assay": "Antitumor activity in the mice with intraperitoneal implanted L1210 lymphoid leukemia at the dose 25 mg/kg/day x 5 was determined as Survival time in days; Range is 7-15 days", "type": "functional, Mus musculus", "in_short": "as §2"}, "[16]": {"tested_on": "L1210", "assay": "Antitumor activity in the mice with intraperitoneal implanted L1210 lymphoid leukemia at the dose 25 mg/kg/day x 5 was determined as percentage increase in the life span as compared with control tumor bearers", "type": "functional", "settings": "Mus musculus, L1210, ip", "in_short": "as §2"}, "[17]": {"tested_on": "L1210", "assay": "Antitumor activity in the mice with intraperitoneal implanted L1210 lymphoid leukemia at the dose of 50 mg/kg/day x 5 was determined as mean survival of treated group compared to untreated; 24/8", "type": "functional, Mus musculus"}, "[18]": {"tested_on": "L1210", "assay": "Antitumor activity in the mice with intraperitoneal implanted L1210 lymphoid leukemia at the dose of 25 mg/kg/day x 5 was determined as mean survival of treated group compared to untreated; 16.5/8.5", "type": "functional, Mus musculus", "in_short": "as §1"}, "[19]": {"tested_on": "L1210", "assay": "Antitumor activity in mice with intraperitoneal implanted L1210 lymphoid leukemia at the dose 75 mg/kg/day x 5 was determined as weight change (g/mouse) on 8th day", "type": "functional", "in_short": "as §3"}, "[20]": {"tested_on": "L1210", "assay": "Antitumor activity in the mice with intraperitoneal implanted L1210 lymphoid leukemia at the dose of 75 mg/kg/day x 5 was determined as mean survival of treated group compared to untreated; 17/8.5", "type": "functional, Mus musculus"}, "[21]": {"tested_on": "L1210", "assay": "Antitumor activity in the mice with intraperitoneal implanted L1210 lymphoid leukemia at the dose 50 mg/kg/day x 5 was determined as Survival time in days; Range is 15-42 days", "type": "functional, Mus musculus", "in_short": "as §2"}, "[22]": {"tested_on": "L1210", "assay": "Antitumor activity in the mice with intraperitoneal implanted L1210 lymphoid leukemia at the dose 75 mg/kg/day x 5 was determined as Survival time in days; Range is 12-21 days", "type": "functional, Mus musculus", "in_short": "as §1"}, "[23]": {"tested_on": "L1210", "assay": "Antitumor activity in the mice with intraperitoneal implanted L1210 lymphoid leukemia at the dose 50 mg/kg/day x 5 was determined and number of animals survived on 30 th day were reported; 2/8", "type": "functional, Mus musculus", "in_short": "as §2"}, "[24]": {"tested_on": "L1210", "assay": "Antitumor activity in the mice with intraperitoneal implanted L1210 lymphoid leukemia at the dose 75 mg/kg/day x 5 was determined and number of animals survived on 30 th day were reported; 0/8", "type": "functional, Mus musculus", "in_short": "as §1"}, "[25]": {"tested_on": "L1210", "assay": "Antitumor activity in the mice with intraperitoneal implanted L1210 lymphoid leukemia at the dose 75 mg/kg/day x 5 was determined as percentage increase in the life span as compared with control tumor bearers", "type": "functional", "settings": "Mus musculus, L1210, ip", "in_short": "as §1"}, "[26]": {"tested_on": "L1210", "assay": "Antitumor activity in the mice with intraperitoneal implanted L1210 lymphoid leukemia at the dose 25 mg/kg/day x 5 was determined as Survival time in days; Range is 14-18 days", "type": "functional, Mus musculus", "in_short": "as §2"}}}
{"compound": "C[C@@H]1C[C@H]2[C@@H]3CCC4=CC(=O)C=C[C@]4(C)[C@@]3(F)[C@@H](O)C[C@]2(C)[C@@]1(O)C(=O)COP(=O)(O)OC[C@H]1O[C@@H](n2ccc(N)nc2=O)[C@@H](O)[C@@H]1O", "values": [{"measurement": "T/C", "setting": "[1]", "value": 13.5}, {"measurement": "T/C", "setting": "[2]", "value": 9.5}, {"measurement": "T/C", "setting": "[3]", "value": 11.5}, {"measurement": "ILS at 100 mg/kg/day", "setting": "[4]", "value": 6, "unit": "%"}, {"measurement": "ED 50", "setting": "[5]", "value": 80, "unit": "nM"}, {"measurement": "Weight change", "setting": "[6]", "value": -2.02, "unit": "g mouse-1"}, {"measurement": "Weight change", "setting": "[7]", "value": -1.25, "unit": "g mouse-1"}, {"measurement": "Weight change", "setting": "[8]", "value": -1.05, "unit": "g mouse-1"}, {"measurement": "Survivors", "setting": "[9]", "value": 0}, {"measurement": "Survivors", "setting": "[10]", "value": 0}, {"measurement": "Survival time", "setting": "[11]", "value": 10, "unit": "days"}, {"measurement": "Survivors", "setting": "[12]", "value": 0}, {"measurement": "ILS at 50 mg/kg/day", "setting": "[13]", "value": 50, "unit": "%"}, {"measurement": "Survival time", "setting": "[14]", "value": 8, "unit": "days"}, {"measurement": "Survival time", "setting": "[15]", "value": 7, "unit": "days"}, {"measurement": "ILS at 25 mg/kg/day", "setting": "[16]", "value": 28, "unit": "%"}]}
{"compound": "C[C@]12C[C@H](O)[C@H]3[C@@H](CCC4=CC(=O)CC[C@@]43C)[C@@H]1CC[C@@H]2C(=O)COP(=O)(O)OC[C@H]1O[C@@H](n2ccc(N)nc2=O)[C@@H](O)[C@@H]1O", "values": [{"measurement": "T/C", "setting": "[17]", "value": 24}, {"measurement": "T/C", "setting": "[18]", "value": 16.5}, {"measurement": "Weight change", "setting": "[19]", "value": -0.59, "unit": "g mouse-1"}, {"measurement": "ED 50", "setting": "[5]", "value": 90, "unit": "nM"}, {"measurement": "T/C", "setting": "[20]", "value": 17}, {"measurement": "Weight change", "setting": "[7]", "value": 0.06, "unit": "g mouse-1"}, {"measurement": "Weight change", "setting": "[8]", "value": -1.24, "unit": "g mouse-1"}, {"measurement": "Survivors", "setting": "[10]", "value": 0}, {"measurement": "Survival time", "setting": "[21]", "value": 15, "unit": "days"}, {"measurement": "Survival time", "setting": "[22]", "value": 12, "unit": "days"}, {"measurement": "Survivors", "setting": "[23]", "value": 2}, {"measurement": "Survivors", "setting": "[24]", "value": 0}, {"measurement": "ILS at 50 mg/kg/day", "setting": "[13]", "value": 200, "unit": "%"}, {"measurement": "ILS at 75 mg/kg/day", "setting": "[25]", "value": 100, "unit": "%"}, {"measurement": "Survival time", "setting": "[26]", "value": 14, "unit": "days"}, {"measurement": "ILS at 25 mg/kg/day", "setting": "[16]", "value": 94, "unit": "%"}]}
